Assay results as given in ChEMBL document CHEMBL1122293, “Synthesis, evaluation of chemical reactivity, and murine antineoplastic activity of 2-hydroxy-5-(3,4-dichlorophenyl)-6,7-bis(hydroxymethyl)-2,3-dihydro-1H- pyrrolizine bis(2-propylcarbamate) and 2-acyloxy derivatives as potential water-soluble prodrugs” (J Med Chem, 1983).
In brackets after ≈: the same amount, converted by molar mass.

Columns and labels:
P388 [1] = test: Log of the tumor cell population at the end of treatment at 10 mg/kg (ip) against P388 Lymphocytic Leukemia in mice; assay type: functional, Mus musculus
P388 [2] = test: Median survival time of test animals compared to controls at 5 mg/kg (ip) against P388 Lymphocytic Leukemia in mice; assay type: functional, Mus musculus
In short: (§1)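 P388 leukemia cells were given ip to male CDF1 mice. Dosing started 24 h later: nine daily ip doses given as suspensions in Klucel (hydroxypropylcellulose) or in water. Toxicity day was day 5 and evaluation was on day 30. The value is % T/C of median survival time against untreated controls, with a parallel positive-control arm.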

B16 [3] = test: Weight difference at 80 mg/kg (ip) against B16 melanocarcinoma in mice; assay type: functional, Mus musculus
In short: (§2)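 Female BDF1 mice given ip 0.5 mL of tumor brei (1.0 g tissue per 10 mL). Nine daily ip doses beginning 24 h later, as Klucel suspensions or a water/Tween-80 suspension. Acute toxicity scored day 5; survival read day 60. Cures counted per 10-animal group at day 60; weight difference reported as treated minus control (g).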

B16 [4] = test: Weight difference at 20 mg/kg (ip)against B16 melanocarcinoma in mice; assay type: functional, Mus musculus; in short: as §2
P388 [5] = test: Median survival time of test animals compared to controls at 80 mg/kg (ip) against P388 Lymphocytic Leukemia in mice; assay type: functional, Mus musculus; in short: as §1
[6] = Water solubility of the compound; assay type: ADME; settings: read-out: S
In short: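 Excess bis(carbamate) (30-60 mg) in 2 mL distilled water, vortexed 10 min, filtered through Teflon wool and diluted. UV absorbance read at 291 nm. Concentration from a linear Beer's law calibration made with a salt standard (r = 0.998).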

P388 [7] = test: Weight difference at 80 mg/kg (ip)against P388 Lymphocytic Leukemia in mice; assay type: functional, Mus musculus
In short: (§3)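 Male CDF1 mice inoculated ip with P388 leukemia cells. Nine daily ip doses beginning 24 h later, as suspensions in Klucel or water. Acute toxicity evaluated day 5. Weight difference reported as treated minus control (g).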

P388 [8] = test: Weight difference at 2.5 mg/kg (ip)against P388 Lymphocytic Leukemia in mice; assay type: functional, Mus musculus; in short: as §3
B16 [9] = test: Median survival time of test animals compared to controls at 10 mg/kg (ip) against B16 melanocarcinoma in mice; assay type: functional, Mus musculus
In short: (§4)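 Female BDF1 mice received B16 tumor brei ip (0.5 mL of 1.0 g tissue per 10 mL). From 24 h later they got nine daily ip doses, suspended in Klucel or water/Tween-80. Acute toxicity was assessed on day 5 and survival was evaluated on day 60. The value is median survival as % T/C, with 10 mice per group and a positive control run in parallel.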

B16 [10] = test: No. of cures on day 60 at 80 mg/kg (ip) against B16 melanocarcinoma in mice; assay type: functional, Mus musculus; in short: as §2
P388 [11] = test: Weight difference at 10 mg/kg (ip)against P388 Lymphocytic Leukemia in mice; assay type: functional, Mus musculus; in short: as §3
B16 [12] = test: No. of cures on day 60 at 40 mg/kg (ip) against B16 melanocarcinoma in mice; assay type: functional, Mus musculus; in short: as §2
P388 [13] = test: Log of the tumor cell population at the end of treatment at 20 mg/kg (ip) against P388 Lymphocytic Leukemia in mice; assay type: functional, Mus musculus
B16 [14] = test: Median survival time of test animals compared to controls at 40 mg/kg (ip) against B16 melanocarcinoma in mice; assay type: functional, Mus musculus; in short: as §4
P388 [15] = test: Weight difference at 20 mg/kg (ip)against P388 Lymphocytic Leukemia in mice; assay type: functional, Mus musculus; in short: as §3
B16 [16] = test: Median survival time of test animals compared to controls at 20 mg/kg (ip) against B16 melanocarcinoma in mice; assay type: functional, Mus musculus; in short: as §4
B16 [17] = test: No. of cures on day 60 at 10 mg/kg (ip) against B16 melanocarcinoma in mice; assay type: functional, Mus musculus; in short: as §2
B16 [18] = test: Weight difference at 5 mg/kg (ip)against B16 melanocarcinoma in mice; assay type: functional, Mus musculus; in short: as §2
B16 [19] = test: Median survival time of test animals compared to controls at 5 mg/kg (ip) against B16 melanocarcinoma in mice; assay type: functional, Mus musculus; in short: as §4
P388 [20] = test: Weight difference at 40 mg/kg (ip)against P388 Lymphocytic Leukemia in mice; assay type: functional, Mus musculus; in short: as §3
P388 [21] = test: Median survival time of test animals compared to controls at 20 mg/kg (ip) against P388 Lymphocytic Leukemia in mice; assay type: functional, Mus musculus; in short: as §1
B16 [22] = test: No. of cures on day 60 at 5 mg/kg (ip) against B16 melanocarcinoma in mice; assay type: functional, Mus musculus; in short: as §2
B16 [23] = test: Weight difference at 10 mg/kg (ip)against B16 melanocarcinoma in mice; assay type: functional, Mus musculus; in short: as §2
P388 [24] = test: Log of the tumor cell population at the end of treatment at 80 mg/kg (ip) against P388 Lymphocytic Leukemia in mice; assay type: functional, Mus musculus
P388 [25] = test: Median survival time of test animals compared to controls at 40 mg/kg (ip) against P388 Lymphocytic Leukemia in mice; assay type: functional, Mus musculus; in short: as §1
P388 [26] = test: Log of the tumor cell population at the end of treatment at 5 mg/kg (ip) against P388 Lymphocytic Leukemia in mice; assay type: functional, Mus musculus
P388 [27] = test: Log of the tumor cell population at the end of treatment at 40 mg/kg (ip) against P388 Lymphocytic Leukemia in mice; assay type: functional, Mus musculus
B16 [28] = test: Median survival time of test animals compared to controls at 80 mg/kg (ip) against B16 melanocarcinoma in mice; assay type: functional, Mus musculus; in short: as §4
B16 [29] = test: No. of cures on day 60 at 20 mg/kg (ip) against B16 melanocarcinoma in mice; assay type: functional, Mus musculus; in short: as §2
B16 [30] = test: Weight difference at 40 mg/kg (ip)against B16 melanocarcinoma in mice; assay type: functional, Mus musculus; in short: as §2
P388 [31] = test: Median survival time of test animals compared to controls at 10 mg/kg (ip) against P388 Lymphocytic Leukemia in mice; assay type: functional, Mus musculus; in short: as §1
P388 [32] = test: Weight difference at 5 mg/kg (ip)against P388 Lymphocytic Leukemia in mice; assay type: functional, Mus musculus; in short: as §3
P388 [33] = test: Median survival time of test animals compared to controls at 2.5 mg/kg (ip) against P388 Lymphocytic Leukemia in mice; assay type: functional, Mus musculus
In short: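 P388 leukemia cells given ip to male CDF1 mice; ip dosing began 24 h later, nine daily doses, as suspensions in Klucel (hydroxypropylcellulose) or water. Acute toxicity checked on day 5. Survival read on day 30 as median survival time of treated versus control mice (% T/C). Weight difference is treated minus control, in grams.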

P388 [34] = test: Median survival time of test animals compared to controls at 25 mg/kg (ip) against P388 Lymphocytic Leukemia in mice; assay type: functional, Mus musculus
In short: (§5)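 P388 leukemia cells were inoculated ip into male CDF1 mice. Treatment began 24 h later, given ip as five daily doses, either as a Klucel (hydroxypropylcellulose) suspension or as an aqueous solution. Acute toxicity was assessed on day 5 and results were read on day 30. The value is median survival of treated versus control mice, as % T/C.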

P388 [35] = test: Log of the tumor cell population at the end of treatment at 12.5 mg/kg (ip) against P388 Lymphocytic Leukemia in mice; assay type: functional, Mus musculus
P388 [36] = test: Log of the tumor cell population at the end of treatment at 25 mg/kg (ip) against P388 Lymphocytic Leukemia in mice; assay type: functional, Mus musculus
P388 [37] = test: Weight difference at 100 mg/kg (ip)against P388 Lymphocytic Leukemia in mice; assay type: functional, Mus musculus
In short: (§6)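 Male CDF1 mice given 6×10^6 leukemia cells ip. Five daily ip doses beginning 24 h later, as Klucel suspension or aqueous solution. Acute toxicity on day 5; survival assessed on day 30. Weight difference reported as treated minus control (g).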

P388 [38] = test: Median survival time of test animals compared to controls at 12.5 mg/kg (ip) against P388 Lymphocytic Leukemia in mice; assay type: functional, Mus musculus
In short: (§7)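 P388 leukemia cells inoculated ip into male CDF1 mice; ip treatment started 24 h later, five daily doses, as Klucel (hydroxypropylcellulose) suspension or aqueous solution. Acute toxicity on day 5. Day-30 median survival of treated versus control mice expressed as % T/C. Weight difference is treated minus control, in grams.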

P388 [39] = test: Weight difference at 12.5 mg/kg (ip)against P388 Lymphocytic Leukemia in mice; assay type: functional, Mus musculus; in short: as §7
P388 [40] = test: Weight difference at 25 mg/kg (ip)against P388 Lymphocytic Leukemia in mice; assay type: functional, Mus musculus; in short: as §6
P388 [41] = test: Median survival time of test animals compared to controls at 100 mg/kg (ip) against P388 Lymphocytic Leukemia in mice; assay type: functional, Mus musculus; in short: as §5
P388 [42] = test: Log of the tumor cell population at the end of treatment at 100 mg/kg (ip) against P388 Lymphocytic Leukemia in mice; assay type: functional, Mus musculus
P388 [43] = test: Weight difference at 50 mg/kg (ip)against P388 Lymphocytic Leukemia in mice; assay type: functional, Mus musculus; in short: as §6
P388 [44] = test: Log of the tumor cell population at the end of treatment at 50 mg/kg (ip) against P388 Lymphocytic Leukemia in mice; assay type: functional, Mus musculus
P388 [45] = test: Median survival time of test animals compared to controls at 50 mg/kg (ip) against P388 Lymphocytic Leukemia in mice; assay type: functional, Mus musculus; in short: as §5

Structure (SMILES): CC(C)NC(=O)OCc1c(COC(=O)NC(C)C)c(-c2ccc(Cl)c(Cl)c2)n2c1CC(OC(=O)CN(C)C)C2 (centres undefined)
- Log cell kill (P388 [1]): -1.61
- T/C (P388 [2]): 117%
- Weight change (B16 [3]): -1.5 g
- Weight change (B16 [4]): 0.5 g
- T/C (P388 [5]): 110%
- solubility [6]: 0.0196 mM (≈ 11.4 µg/mL)
- Weight change (P388 [7]): -3.4 g
- Weight change (P388 [8]): 0.1 g
- T/C (B16 [9]): 152%
- Cures (B16 [10]): 0
- Weight change (P388 [11]): -2 g
- Cures (B16 [12]): 1
- Log cell kill (P388 [13]): -1.37
- T/C (B16 [14]): 174%
- Weight change (P388 [15]): -1.9 g
- T/C (B16 [16]): 152%
- Cures (B16 [17]): 0
- Weight change (B16 [18]): 0.2 g
- T/C (B16 [19]): 106%
- Weight change (P388 [20]): -3.1 g
- T/C (P388 [21]): 146%
- Cures (B16 [22]): 0
- Weight change (B16 [23]): 0.2 T-C
- Log cell kill (P388 [24]): -1.84
- T/C (P388 [25]): 144%
- Log cell kill (P388 [26]): -1.76
- Log cell kill (P388 [27]): -1.41
- half-life (Half life was determined): 4.13 h
- T/C (B16 [28]): <100%
- Cures (B16 [29]): 0
- Weight change (B16 [30]): -0.8 g
- T/C (P388 [31]): 128%
- Weight change (P388 [32]): -1.3 g
- Log cell kill (P388 [33]): -1.96
- T/C (P388 [33]): 101%

Structure (SMILES): CC(C)NC(=O)OCc1c(COC(=O)NC(C)C)c(-c2ccc(Cl)c(Cl)c2)n2c1CC(OC(=O)CCC(=O)O)C2.CN(C)c1ccncc1 (centres undefined)
- T/C (P388 [34]): 107%
- Log cell kill (P388 [35]): -1.45
- solubility [6]: 30 mM
- Log cell kill (P388 [36]): -1.44
- Weight change (P388 [37]): -1.8 g
- T/C (P388 [38]): 106%
- Weight change (P388 [39]): -1.3 g
- Weight change (P388 [40]): -1.2 g
- T/C (P388 [41]): 125%
- half-life (Half life was determined): 2.55 h
- Log cell kill (P388 [42]): -1.08
- Weight change (P388 [43]): -2.2 g
- Log cell kill (P388 [44]): -1.39
- T/C (P388 [45]): 111%
